ABHD4 inh = inhibitors of mouse ABHD4. 370,000 compounds, 0.54% hits. Q8VD66. inhibition, % at 8.92 µM. purified mABHD4, FP-Rh probe fluorescence polarization;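 active means inhibition exceeding the mean over every tested compound plus 3 SD, cut at about 30% in these data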;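 further: 0% = plate median of compound wells and 100% = S159A mutant with DMSO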
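Test system: mABHD4 protein | Buffer or medium: HEPES pH 7.0 buffer, 150 mM NaCl, 0.01% Pluronic F-127 | Probe or stimulus: FP-Rh fluorescent activity-based probe, added after compound pre-incubation | Timing: Pre-incubation 45 min, probe exposure 60 min, at 25 °C | Technique: Fluorescence polarization, excitation 525 nm, emission 598 nm, BODIPY TMR filters | Repeats: Single well per compound (singlicate)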
PRMT1 FP inh = PRMT1 (human) inhibition, primary screen. recombinant PRMT1, activity-based probe fluorescence polarization. Q99873. inhibition, % at 2.79 µM. 370,000 compounds, 1.3% hits;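 active means inhibition above about 21% made by adding two undisclosed values, limit read from the data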
Target sequence (Q99873 whole entry, looked up): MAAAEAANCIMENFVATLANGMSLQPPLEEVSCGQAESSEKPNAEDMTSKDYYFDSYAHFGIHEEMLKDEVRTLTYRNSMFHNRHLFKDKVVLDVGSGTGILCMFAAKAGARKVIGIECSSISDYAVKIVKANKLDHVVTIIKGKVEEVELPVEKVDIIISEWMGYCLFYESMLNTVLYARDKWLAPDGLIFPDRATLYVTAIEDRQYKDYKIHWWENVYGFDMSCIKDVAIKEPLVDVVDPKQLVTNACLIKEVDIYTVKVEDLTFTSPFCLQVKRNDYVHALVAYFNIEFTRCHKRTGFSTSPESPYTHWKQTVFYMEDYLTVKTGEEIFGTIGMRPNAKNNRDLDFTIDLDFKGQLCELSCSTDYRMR
TCR-CD3 inh = blocks the human TCR-CD3 interaction | 360,000 compounds, 0.37% hits | TAMRA-labeled TCR probe fluorescence, biochemical | inhibition, % at 9.4 µM | AID 651800;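 further: recombinant mutant TCR 2C K166C tagged with TAMRA read by polarization; 0% = receptor in buffer alone and 100% = receptor with positive control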
HTRA1 inhibitor = inhibitors of human serine peptidase HTRA1; AID 504803; inhibition, % at 5.96 µM; Q92743; 340,000 compounds, 0.5% hits; recombinant HTRA1, FP-rhodamine activity-based probe, fluorescence polarization; in the data active means inhibition above about 36%;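 further: 0% = enzyme with DMSO and 100% = wells lacking enzyme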
SIAE inh = inhibitors of human sialic acid acetylesterase SIAE | Q9HAT2 | SIAE FP-Rh probe binding, fluorescence polarization | inhibition, % at 9.66 µM | 370,000 compounds, 0.69% hits | AID 1053197;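 active means inhibition above a cutoff: mean of compounds within the control limits plus 3 SD of those, cut at about 17% in these data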;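 further: 0% = plate median of compound wells and 100% = probe without SIAE protein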
HTRA1 inh conf = confirmation of human HTRA1 inhibitors | inhibition, % at 5.96 µM | 1,600 compounds, 66% hits | recombinant HTRA1, FP-rhodamine activity-based probe, fluorescence polarization | AID 540248 | shares compounds with HTRA1 inhibitor;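 active means mean inhibition over three repeats above a set limit taken from the earlier primary screen, cut at about 37% in these data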;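 further: 0% = HTRA1 with DMSO and 100% = wells lacking HTRA1; inhibitors block probe binding so polarization drops and inhibition rises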
BSA probe FL = BSA probe counter-screen for TCR-CD3 inhibitors. shares compounds with TCR-CD3 inh. TAMRA-labeled BSA probe fluorescence counterscreen. inhibition, % at 9.4 µM. 1,200 compounds, 10% hits; in the data active means inhibition above about 23%;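 further: 0% = buffer low control and 100% = reference high control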
TCR-CD3 conf = TCR-CD3 interaction inhibition, confirmation; shares compounds with TCR-CD3 inh; TAMRA-labeled TCR probe fluorescence binding assay; inhibition, % at 9.4 µM; 1,200 compounds, 48% hits; AID 652036
PRMT1 inh conf = confirmation of human PRMT1 inhibitors. recombinant His-PRMT1, activity-based probe fluorescence polarization. 3,300 compounds, 42% hits. shares compounds with PRMT1 FP inh. inhibition, % at 2.79 µM;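 active means mean inhibition across replicates above the hit cutoff derived for the earlier primary screen, cut at about 22% in these data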
ABHD4 confirm = confirmation of mouse ABHD4 inhibitors; shares compounds with ABHD4 inh; purified mABHD4, FP-Rh probe fluorescence polarization; inhibition, % at 8.92 µM; 1,800 compounds, 55% hits;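 active means mean inhibition across replicates above the hit cutoff set in the primary screen, cut at about 30% in these data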;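 further: 0% = wild-type ABHD4 with DMSO and 100% = catalytically dead S159A mutant with DMSO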
SIAE confirm = human SIAE inhibition, confirmation. shares compounds with SIAE inh. SIAE FP-Rh activity-based probe, fluorescence polarization. inhibition, % at 9.66 µM. 2,300 compounds, 13% hits;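 active means mean inhibition of the replicates above the hit cutoff set in the primary screen, cut at about 17% in these data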;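 further: 0% = SIAE with DMSO and probe and 100% = probe without SIAE; inhibitors lower polarization as more probe stays unbound to SIAE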
Starred values were filed as active, the others as inactive; / = not tested or not shown. A selection: hits, their analogues and other compounds. The true share with any hit is near 2.5%. Unless noted, no stated cut-off is given here; in the data, active means inhibition above about 19%; inactive means the rest.

SMILES	ABHD4 inh	PRMT1 FP inh	TCR-CD3 inh	HTRA1 inhibitor	SIAE inh	HTRA1 inh conf	BSA probe FL	TCR-CD3 conf	ABHD4 confirm	SIAE confirm	others
CCOC(=O)Cn1cc(CN2C(C(=O)OC)CN(CCO)CCS2(=O)=O)nn1 (stereo not given)	4	-3	/	/	-3	/	/	/	/	/
c1ccc2c(OCCCN3CCCCCC3)cccc2c1	10	-2	5	3	2	/	/	/	/	/
O=C1c2ccccc2C(=O)N1c1nccs1	3	2	-2	6	2	/	/	/	/	/
FC(F)(F)C1=Nc2cccc3cccc(c23)N1	4	6	31*	39*	56*	85*	-7	9	/	4
CN(C)c1cc2c(c(N(C)C)c1)C(=O)c1ccccc1C2=O	41*	0	-5	41*	0	50*	/	/	33*	/
O=C(NCCc1nccs1)C1CCC(=O)N(CCc2ccc(Cl)cc2)C1 (stereo not given)	5	-2	1	3	-3	/	/	/	/	/
O=[n+]1c2c(n([O-])c3cc(F)ccc31)CCCC2	4	9	6	11	4	/	/	/	/	/
Nc1nc(=S)c2[nH]c(=S)[nH]c2[nH]1	3	14	3	5	5	/	/	/	/	/
CCOC(=O)Cc1csc(NC(=O)NC2(C(F)(F)F)Oc3ccc(Cl)cc3O2)n1 (stereo not given)	17	3	9	16	-4	/	/	/	/	/
CNc1ccc(Br)cc(C(=O)/C=C/c2cc(OC)ccc2OC)c1=O	38*	26*	16	39*	17*	9	/	/	40*	/
N/C(=N\OC(=O)Cc1cccs1)c1ccc([N+](=O)[O-])cc1	5	0	4	-3	-1	/	/	/	/	/
Oc1ccc(Cl)cc1CNc1cccc2cccnc12	36*	6	-1	49*	20*	11	/	/	1	7
Nc1[nH]n(-c2ccccc2)c(=O)c1N=Nc1ccccc1[N+](=O)[O-]	13	-3	6	19	3	/	/	/	/	/
Cc1ccc(NC2CCCN(C(=O)CCn3nccc3C)C2)cc1C (stereo not given)	7	1	1	6	2	/	/	/	/	/
O=C(N/N=C/c1c(O)ccc2ccccc12)c1cccc(C(F)(F)F)c1	21	2	11	57*	25*	58*	/	/	/	6
Oc1ccc(NCc2cccc(OCc3ccccc3)c2)cc1	50*	17	26*	51*	44*	12	-2	2	23	12
C/C(CC(=O)N1CCN(C=O)CC1)=N\NC(=O)c1cc2ccccc2cc1O	40*	2	13	39*	20*	37*	/	/	35*	3
COc1cc(CC(=O)OCC(=O)c2ccc[nH]2)cc(OC)c1OC	0	-1	1	0	-10	/	/	/	/	/
O=C(Nc1nnc([C@H]2C[C@H](O)[C@@H](CO)O2)s1)c1cccc(OC(F)(F)F)c1	-3	-1	3	/	1	/	/	/	/	/
O=C(NNc1c2ccccc2nc2ccccc12)c1ccccc1O	28	4	-1	51*	19*	39*	/	/	/	18*
Nc1c(C(=O)NCC(O)c2ccccc2)cnn1-c1ccccc1 (stereo not given)	2	-5	/	/	-1	/	/	/	/	/
COc1ccc(C(C(=O)NC(C)(C)C)N(C(=O)CNC(=O)c2cccs2)c2cccnc2)cc1OC (stereo not given)	7	-2	8	10	-1	/	/	/	/	/
Oc1ccc(-c2csc(Nc3ccccn3)n2)cc1O	31*	6	15	64*	13	80*	/	/	40*	/
Cc1cc(C(=O)OCC(=O)NC2CCS(=O)(=O)C2)c2ccccc2n1 (stereo not given)	-2	-1	7	-1	-7	/	/	/	/	/
Cn1c(O)c(/C=N/NC(=O)c2cc3ccccc3cc2O)c2ccccc21	40*	3	50*	54*	23*	55*	-13	53*	44*	10
SMILES	ABHD4 inh	PRMT1 FP inh	TCR-CD3 inh	HTRA1 inhibitor	SIAE inh	HTRA1 inh conf	BSA probe FL	TCR-CD3 conf	ABHD4 confirm	SIAE confirm	others
O=c1c2ccccc2nc(N/N=C/c2c(O)ccc3ccccc23)n1O	34*	0	9	62*	18*	68*	/	/	34*	11
NC1=NC(=O)CC(C(=O)Nc2cccc3ccccc23)S1 (stereo not given)	/	/	/	-2	/	/	/	/	/	/
O=C(/C(=N/N=C/c1ccc(O)c(O)c1O)c1ccccc1)c1ccccc1	53*	27*	13	79*	33*	74*	/	/	47*	-5
CC(C)CN1C(=O)C[C@@]2(C(=O)N(C)c3ccc(NS(=O)(=O)C4CC4)cc32)C1c1ccccc1 (stereo not given in full)	-1	0	/	/	-6	/	/	/	/	/
Cc1ccc(C(=O)N2CCc3ccccc32)cc1C	0	2	-3	-13	2	/	/	/	/	/
CCn1c(CC(=O)Nc2ccc(OC)cc2)nnc1SCC(=O)N1CCOCC1	-2	2	14	-6	0	/	/	/	/	/
CC(C)(C)C(c1nc2ccccc2[nH]1)n1c(-c2cc(Cl)cc(Cl)c2)nc2ccccc21 (stereo not given)	-90	-8	4	/	-121	/	/	/	/	/
Nc1ccc(N2CCN(CCCCN3C(=O)C4CCCN4C3=O)CC2)cc1 (stereo not given)	81*	5	18	38*	31*	36	/	/	11	9
C=C1c2cccc(O)c2C(O)=C2C(=O)[C@]3(O)C(O)=C(C(N)=O)C(=O)[C@@H](N(C)C)[C@@H]3[C@@H](O)[C@H]12	79*	52*	52*	53*	69*	30	-8	4	26	/	PRMT1 inh conf=26*
CC(C)Nc1ccc(Nc2ccnc3cc4ccccc4cc23)cc1	31*	-3	-2	39*	8	46*	/	/	54*	/
NNC(=O)c1oc2nc(-c3cccs3)cc(-c3ccco3)c2c1N	20	15	13	57*	55*	48*	/	/	/	75*
